Screens from PubChem.
Only some compounds are listed: those with a hit (about 8.8% of all), similar ones and a draw of the others.
M1 agonist – agonists of M1 muscarinic receptor | CHO-M1 cells, Fluo-4 calcium fluorescence, agonist mode; active compounds read high | B-score at 10 µM | hit rate 3% among 64,000 | AID 626;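 active means fluorescence rise, raw or as B-score row- and column-corrected plate score, outside the 99.7% band of its plate's samples, either direction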
SF-1 act – SF-1 (human) activation; CHO-K1 Gal4-SF-1 LBD luciferase reporter; % increase over DMSO SF-1-specific signal; activation, % at 10 µM; AID 522; Q13285; hit rate 1.9% among 65,000;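 active means activation above the mean activation of all tested compounds plus 3 SD, cut at about 50% in these data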
Target sequence (Q13285 whole entry, looked up, the tested form may be a part): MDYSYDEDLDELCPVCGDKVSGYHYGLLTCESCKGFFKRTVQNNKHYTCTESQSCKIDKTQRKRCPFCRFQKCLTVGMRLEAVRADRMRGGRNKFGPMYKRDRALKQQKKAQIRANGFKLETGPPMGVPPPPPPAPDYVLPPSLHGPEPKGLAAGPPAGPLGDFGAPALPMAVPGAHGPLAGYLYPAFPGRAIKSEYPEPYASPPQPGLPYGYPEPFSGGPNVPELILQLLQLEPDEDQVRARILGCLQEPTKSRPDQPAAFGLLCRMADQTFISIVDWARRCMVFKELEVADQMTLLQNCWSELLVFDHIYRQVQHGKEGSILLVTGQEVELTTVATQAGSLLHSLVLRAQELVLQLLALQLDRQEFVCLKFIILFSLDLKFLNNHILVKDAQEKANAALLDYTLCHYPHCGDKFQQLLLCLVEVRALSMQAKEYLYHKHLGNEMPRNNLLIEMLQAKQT
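Test system: CHO-K1 cells with Gal4–hSF-1 LBD chimera plus Gal4-driven luciferase; Input: 4,000 cells/well; Compound: 10 µM only; Times: 20 h compound treatment, 37 °C; Measured by: steady-glow luciferase luminescence, read after 15 min reagent incubation; Measure: percent activation versus DMSO; Control set: DMSO and mock-transfected background; Replicates: one test per compound.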
S1P3 agonist – agonists of human S1P3 receptor. Q99500. S1P3 NFAT-BLA reporter cells, agonism, FRET ratio; relative to 1 µM S1P, basal subtracted. activation, % at 4.5 µM. hit rate 0.1% among 60,000. AID 373;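 active means activation above the screen-wide mean plus 3 SD, cut at about 4.5% in these data, passing the limit was not always enough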
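Benchmarks: high control 1 µM S1P / System: stable CHO line with human S1P3, Gα16, NFAT-BLA reporter / Dosing: single compound concentration, 4.5 µM final / Timing: 4 h compound at 37 °C, 2 h substrate at RT / Measured by: FRET β-lactamase substrate fluorescence, excitation 405 nm, 460/535 nm emission ratio, background-subtracted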
RORa activator – activators of human nuclear receptor RORA | activation, % at 10 µM | hit rate 1.5% among 65,000 | AID 560 | CHO-K1 Gal4-RORA LBD luciferase reporter, luminescence; percent increase over mock-subtracted basal signal | P35398;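 active means activation above the mean of all tested compounds plus 3 SD, cut at about 49% in these data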;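 further: 0% = DMSO-treated RORA cells and 100% = added signal equal to DMSO minus mock-transfected cells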
S1P1 ag pot – agonists and agonism potentiators of human S1P1 receptor; P21453; S1P1 CRE-bla cells, forskolin, beta-lactamase FRET, potentiator mode; S1P1 agonist co-added at EC20, 2 nM; 100% = saturating reference agonist, 0% = basal; activation, % at 9.5 µM; hit rate 0.57% among 56,000;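 active means activation above a cutoff set at the mean activation of all tested compounds plus 3 SD, cut at about 54% in these data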;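 further: forskolin at 4 µM as EC80 and the EC20 agonist is SEW2871; 100% = SEW2871 at its EC100 plus forskolin at EC80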
M1 antagonist – M1 muscarinic receptor (rat) antagonism | P08482 | CHO-M1 cells, Fluo-4 calcium, ACh EC80 antagonist mode; active compounds read low | B-score at 10 µM | hit rate 3.4% among 64,000 | AID 628;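 active means calcium fluorescence response, raw or row-and-column corrected B-score, differing from the plate sample mean either way at a set confidence level, mostly lower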
M1 antag confirm – confirmation of rat M1 muscarinic receptor antagonists | CHO-M1 cells, Fluo-4 calcium, ACh EC80 antagonism; active compounds read low | shares compounds with M1 antagonist | calcium response (max-min fluorescence) at 10 µM | AID 677 | hit rate 43% among 1,700;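 active means calcium response below the same-plate mean of wells given acetylcholine alone at its 80%-effect dose, minus 3 SD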;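 further: raw fluorescence intensity difference in arbitrary instrument units and not normalized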
mGluR4 antag – selectivity test for M1 antagonists: human mGluR4 receptor; shares compounds with M1 antagonist; CHO-mGluR4 calcium flux, Fluo-4 fluorescence, glutamate EC80; active compounds read low; fluorescence response (max-min) at 10 µM; hit rate 0.9% among 1,700; AID 678;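 active means fluorescence response below the plate's average for near-maximal glutamate wells, less 3 SD of those wells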;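 further: raw unnormalized fluorescence span taken in the window right after glutamate addition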
* hit, by the source's call; / = no result shown.

SMILES | M1 agonist | SF-1 act | S1P3 agonist | RORa activator | S1P1 ag pot | M1 antagonist | M1 antag confirm | mGluR4 antag
CCC(=O)Nc1ccc(NC(=O)CN2CCCC(C)C2)c(Cl)c1 (stereo not given) | -1.4 | -8 | 1 | 0 | 6 | -2.8* | 613 | 201
COC(=O)c1[nH]c2ccccc2c1NC(=O)CN1CCC(C(N)=O)(N2CCCCC2)CC1 | 1.3 | 29 | -1 | 17 | 14 | -2.6* | 550 | 191
COc1ccc(C2(CN(C(C)=O)C(C)=O)CCCC2)cc1OC | -0.95 | -3 | -3 | 6 | -2 | -14* | 546 | 197
c1cc2c(cc1C1CCCN1)OCCCO2 (stereo not given) | 0.53 | 2 | -2 | -7 | -4 | -3.7* | 513* | 239
CCCN1C2CCCC1CC(NC(=O)c1ccccc1F)C2 (stereo not given) | -1.2 | -2 | 0 | -10 | -11 | -3.7* | 567 | 236
O=C(NCCN1CCOCC1)c1ccc2c(c1)N(Cc1ccccc1F)C(=O)CS2 | 0.2 | 8 | / | 0 | / | -3.8* | 172* | 172
CCN(CC)S(=O)(=O)c1ccc(NS(=O)(=O)c2cccc(C)c2)cc1 | -0.13 | 0 | 0 | -12 | 8 | -2.6* | 581 | 251
COC(=O)c1c(NC(=O)CN2CCC(C)CC2)c2c(C)cccc2n1C | -2.3 | -14 | -1 | -15 | 13 | -0.49 | / | /
CCCCOc1ccc(CN2CCC(O)CC2)cc1 | -0.33 | 4 | -1 | -12 | -15 | -2.2* | 518 | 257
CCOC(=O)CNC(=O)CSc1nc(NCc2ccccc2)nc(N(C)C)n1 | 0.48 | -8 | -1 | -1 | / | -1.8* | 683 | 254
COc1ccc(S(=O)(=O)N(CCN2CCOCC2)Cc2cc(OC)ccc2OC)cc1 | -0.068 | -10 | 0 | 2 | -7 | -0.072 | / | /
CCc1ccc(C(=O)N2CCN(c3ccc(F)cc3)CC2)s1 | -1.4 | 6 | 0 | 12 | 30 | -6.5* | 507* | 229
COc1ccc(Oc2c(C)oc3c(CN(C)C)c(O)ccc3c2=O)cc1 | 0.43 | 0 | 0 | -17 | 1 | -7.5* | 371* | 182
COC(=O)C(C(=O)OC)N1C(=O)CCC1=O | 0.7 | 8 | 0 | -1 | -30 | 1.3 | / | /
O=C(C1CC1)N1CCN=C1SCc1ccccc1Cl | -0.32 | -13 | 0 | 5 | 11 | -0.38 | / | /
Cc1nonc1OCCNC(=O)C12CC3CC(CC(C3)C1)C2 | -0.51 | 2 | -1 | 4 | / | -1.1 | / | /
CCOC(=O)NC1(NC2CCCCC2)Oc2ccccc2O1 | -0.93 | 5 | 0 | -15 | 8 | -1.9 | / | /
O=C(Oc1ccc(-c2nnco2)cc1)N(c1ccccc1)c1ccccc1 | 0.049 | 0 | 16* | 2 | / | -1.6* | 502* | 269
COc1ccccc1C1C(C#N)=C(N)Oc2cc(C)n(CCCn3ccnc3)c(=O)c21 (stereo not given) | -0.61 | -28 | -2 | -5 | 2 | -2.6* | 379* | 201
CN(C)CCCOC(=O)C1c2ccccc2Oc2ccccc21 | -1.1 | 7 | -2 | 2 | 0 | -12* | 22* | 243
CCOC(=O)c1sc(NC(=O)C2CC2)cc1C | -0.52 | 4 | 0 | 8 | 1 | 0.02 | / | /
CCN(CC)S(=O)(=O)c1cccc(C(=O)NC(C(=O)Nc2nnc(C3CC3)s2)C(C)C)c1 (stereo not given) | -0.059 | -3 | 0 | 2 | -19 | -2.6* | 544 | 256
COC(=O)c1cc2ccsc2n1Cc1nc(-c2ccc(OC)cc2)oc1C | -0.95 | 0 | -1 | -25 | -14 | -5.5* | 474* | 240
CCCC(C)c1nnc(NC(=O)C2CCCO2)s1 (stereo not given) | 0.73 | 11 | 0 | 17 | -25 | -3.5* | 198* | 246
Cc1cc2c(c(=O)n1CCCn1ccnc1)C(c1ccco1)C(C#N)=C(N)O2 (stereo not given) | 0.39 | -5 | -1 | -22 | -11 | -0.83 | / | /
SMILES | M1 agonist | SF-1 act | S1P3 agonist | RORa activator | S1P1 ag pot | M1 antagonist | M1 antag confirm | mGluR4 antag
COCCSc1nc2sc3c(c2c(=O)n1-c1ccccc1)CCN(C)C3 | -0.84 | -18 | / | -5 | / | -3* | 519 | 231
O=C(CCNS(=O)(=O)c1cccs1)N1CCc2ccccc2C1 | 0.7 | 41 | 0 | 45 | 8 | 0.032 | / | /
CC(=O)c1c(C(C)=O)c(C)n(Cc2ccc3c(c2)OCO3)c1C | -1.7 | 8 | 0 | -10 | 12 | -0.12 | / | /
Cc1ccc(S(=O)(=O)N(CC(=O)N2CCC(C(N)=O)CC2)c2cccc(C(F)(F)F)c2)cc1 | -0.3 | -4 | -2 | -20 | -11 | -7.3* | 624 | 217
CCN(CC)CCCNC(=O)C1c2ccccc2Oc2ccccc21 | 0.05 | 4 | -1 | -16 | -14 | -6.8* | 192* | 255
C=CCc1ccc(OCC(O)CN2CCCCC2C)c(OC)c1 (stereo not given) | 0.046 | 20 | 1 | 14 | -16 | -2.5* | 574 | 238
Cc1ccc(CNC(=O)CCS(=O)(=O)c2cc(Br)cc3c2N(C(=O)C2CC2)CC3)o1 | 0.071 | -6 | 0 | 9 | -18 | 0.39 | / | /
CS(=O)(=O)N(CCc1ccccc1)CC(N)=O | -0.52 | 0 | -1 | -15 | 3 | 1.1 | / | /
Cc1nnc(Sc2nc(Sc3nnc(C)s3)nc(N3CCN(C)CC3)n2)s1 | -0.014 | -96 | -2 | -93 | -72 | 0.026 | / | /
CC(C)CC(=O)Nc1ccccc1-c1nnn(CC(=O)N2CCOCC2)n1 | 0.41 | 3 | 0 | -2 | 19 | 0.4 | / | /
Cc1cccc(-c2nc(CS(=O)CC(=O)NC3CCCC3)c(C)o2)c1 (stereo not given) | -0.024 | -11 | -1 | 25 | 13 | 0.23 | / | /
CN(C)c1nc(Oc2ccc(=O)[nH]n2)nc(N2CCCCC2)n1 | 0.14 | -5 | / | 12 | / | 0.16 | / | /
CCC1CCCCN1CCNC(=O)C1CCN(S(=O)(=O)c2c(C)noc2C)CC1 (stereo not given) | 0.076 | -4 | / | -10 | / | -12* | 385* | 179
CCN(CC)Cc1cc2ccccc2c2c1COC2 | -0.16 | 21 | / | 1 | / | -2.3* | 473* | 207
COc1ccccc1NS(=O)(=O)c1ccc(C(=O)OCC(=O)NCc2ccco2)cc1 | -1.5 | -2 | 0 | 3 | -2 | -1.7e-05 | / | /
CCN(CC)CCOC(=O)c1ccc(NC(=O)COc2cc(=O)n(CC)c3ccccc23)cc1 | 1.2 | -19 | 0 | 0 | -9 | -3.4* | 576* | 184
CCOc1ccc(C(=O)NCc2ccncc2)cc1 | -0.98 | 1 | -1 | 1 | -3 | 0.048 | / | /
Cc1nc2cc(CO)ccc2n1C | -0.085 | 11 | -1 | 2 | -16 | -5.1* | 670 | 262
